Assay outcomes as filed in PubChem BioAssay.
UPR XBP1 act – activators of adaptive XBP1 UPR arm, primary screen, cell-based, CHO-XBP1 luciferase reporter, luminescence, uHTS | IRE1-XBP1 UPR activation; percent of tunicamycin response, DMSO as zero | activation, % at 20 µM | 0.33% of 330,000 active | AID 463104, 2010;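 active means versus positive control, 20 µM dose yields 30% or more activation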;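 further: 100% = tunicamycin at 10 µg/mL and 0% = DMSO only wells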
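Signal: luciferase luminescence; Assay system: CHO-XBP1 luciferase reporter cells; Amount: one thousand reporter cells per well; Dosing: 20 µM single concentration, DMSO 1%; Benchmarks: high control tunicamycin 10 µg/mL final, low control DMSO vehicle only; Schedule: 6 h compound exposure at 37 °C, 5% CO2; Evaluation: percent activation relative to tunicamycin reference.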
UPR CHOP act – activators of apoptotic CHOP UPR arm, primary screen, cell-based, CHO-CHOP luciferase reporter, luminescence, uHTS; UPR activation; percent of tunicamycin response over DMSO baseline; activation, % at 10 µM; 0.34% of 330,000 active; AID 449763, 2010;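 active means at 10 µM dose, activation of 40% or more, normalized to positive control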;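 further: 100% = tunicamycin at 10 µg/mL and 0% = DMSO alone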
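Test system: CHO CHOP reporter cells. Input: 500 CHO-CHOP cells per well. Medium: F12 with 10% FBS. Technique: luciferase luminescence. Measure: percent activation relative to tunicamycin control. Dosing: 10 µM compound, 0.5% DMSO. Timing: 16-18 h cell attachment, then 6 h compound exposure, 37 °C.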
L major viab – Leishmania major promastigote growth inhibition, primary screen | Leishmania major promastigotes, resazurin fluorescence viability | inhibition, % at 10 µM | AID 1063, 2008 | 9% of 200,000 active; in the data active means inhibition above about 50%;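 further: promastigotes grown with compound for 44 hours at 28 °C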
CHOP inh – inhibitors of CHOP promoter induction, primary screen, cell-based, unfolded protein response, luciferase reporter. CHO-K1 CHOP-promoter luciferase, tunicamycin-induced, 15-18 h. 3.8% of 220,000 active. AID 2732, 2010. inhibition, % at 10 µM;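 active means compounds that reduced the stress-induced luciferase reporter signal by more than about 70% of percent inhibition, limit read from the data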;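 further: 0% = tunicamycin plus vehicle and 100% = wells without tunicamycin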
Dynein transport – inhibitors of GR-EGFP nuclear translocation, primary screen, dynein cargo transport inhibitor project, imaging, high-content, 3617.4 mouse cells; test concentration mostly 20 µM; stimulated with dexamethasone, 1 µM; stronger effect = lower value; z-score, hits read low; 0.47% of 220,000 active; AID 1381, 2008;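 active means plate z-score of nuclear minus cytoplasmic receptor signal below a set negative limit, without overly bright fluorescence or cell loss, cut at about -3.5 in these data, passing the limit was not always enough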;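 further: z-score of nuclear minus cytoplasmic ring GR-EGFP intensity difference per well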
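Medium: Induction medium lacking tetracycline, stripped serum | Probe or stimulus: 1.0 µM final dexamethasone stimulus | Schedule: 48 h induction, then 1 h compound, then 30 min agonist, 37 °C | Signal: Automated 10x imaging of fixed Hoechst-stained cells | Evaluation: Per-cell GR-EGFP intensity, nucleus versus surrounding cytoplasmic ring, well-averaged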
T cruzi repl – inhibitors of intracellular T. cruzi growth, primary screen, luminescence, NIH3T3 host cells; inhibition, % (no concentration beside the values); 1.4% of 300,000 active; T. cruzi beta-gal in NIH3T3, 90 h;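 active means mean inhibition across valid replicates above about 55%, limit read from the data; inconclusive means mean below that limit but half or more replicates reach it; inactive means mean below it, under half of replicates reach it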;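 further: signal also drops with host cell toxicity which is not excluded here; 0% = plate median of DMSO wells and 100% = zero luminescence signal; higher percent means less beta-gal luminescence so fewer parasites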
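Assay system: NIH/3T3 fibroblasts plus reporter T. cruzi. Amount: NIH/3T3 cells, 5,000 per well. Buffer or medium: DMEM, 2% fetal bovine serum. Doses: compound pinned at 50 nL/well, DMSO. Schedule: ≥90 h infection period, 3 h prior cell attachment. Signal: luminescent β-galactosidase signal after 60 min lysis. Read-out: parasite load inhibition, %.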
Active calls of the source: *; ? = inconclusive; · = no result given. The entries come from a sample that favours hits as a whole.

SMILES	UPR XBP1 act	UPR CHOP act	L major viab	CHOP inh	Dynein transport	T cruzi repl
O=C(COc1ccc(C(=O)c2ccccc2)cc1)Nc1cccnc1	-7	3	·	·	·	-5
CCN(CC)c1nc(-c2cccc(OC)c2O)nc2ccccc12	1	1	7	88*	-0.88	32
S=C(NCC1CCCCC1)Nc1ccc(Oc2ccccc2)cc1	1	3	90*	73*	-0.52	55*
CCCOc1ccc(/C=N/Nc2cccc([N+](=O)[O-])c2)c(O)c1	4	5	-9	74*	-0.24	42
CCn1cc(CN2CCN(CCc3ccccc3)C(CCO)C2)c(C)n1 (configuration not stated)	-1	-1	-1	-2	-1	-1
COc1ccccc1/C=C/C(=O)c1cc(Br)ccc1OC(=O)c1ccco1	30	26	60*	·	-5.3*	-11
COc1ccc(NC(=O)c2ccsc2NC(C)=O)cc1	0	0	-7	24	0.14	-13
N#Cc1c(NC(=S)NC(=O)c2ccccc2)sc2c1CCCC2	2	4	-3	36	0.71	14
O=c1c2cc(NC(=S)NC3CCN(Cc4ccccc4)CC3)ccc2nc2n1CCCCC2	0	-1	54*	37	-0.73	38
N#Cc1nc(Cc2cccc3ccccc23)oc1NCc1ccc(F)cc1	-2	0	11	71*	-0.036	13
Cc1ccc(Nc2nc(Cl)nc(N(C)C#N)n2)cc1	13	6	97*	-82	-1.2	-12
Oc1ccc(Br)cc1/C=N/Nc1ncc(-c2ccccc2)cn1	-1	1	-9	55	-0.73	14
Cc1ccccc1-c1nc(CN2CCCC(C(=O)NCc3cccnc3)C2)c(C)o1 (configuration not stated)	1	4	5	-6	-0.55	52
Cc1ccc(C(=O)NC(=S)Nc2ccc(CN3CCCCC3)cc2)c(C)c1	-5	0	73*	14	0.043	60*
O=C(NCCCN1CCOCC1)c1onc(CSc2ccc(F)c(F)c2)c1C(=O)NCCCN1CCOCC1	-1	0	·	·	·	3
COc1cc(/C=N/NC(=O)CCN2CCN(Cc3ccccc3)CC2)cc(OC)c1OC	-2	1	52*	35	0.13	5
COc1cc(C)c(CN2CCSCC2)cc1C	0	1	·	·	·	4
Cc1ccc(NC(=S)N2CCC(N(C)CC3CCCO3)CC2)cc1C (configuration not stated)	0	1	87*	4	0.28	20
COc1ccc(/C=C/c2nc3ccccc3c(=O)o2)cc1	-10	-9	·	·	·	-7
c1ccc2c(c1)nc(CN1CCOCC1)n1c3ccccc3nc21	7	-1	12	5	-0.7	9
O=c1cc(-c2ccc(Cl)cc2)[nH]c2ccccc12	-2	4	·	22	0.46	12
O=C(CO/N=C/c1ccc(Cl)cc1Cl)NNC(=O)c1cccc(Cl)c1	-1	2	·	74*	-0.18	8
COc1ccc(N2CCN(C(=O)c3c(C)nn(-c4ccccc4)c3C)CC2)cc1	-2	-3	50*	23	0.35	-9
O=C1CC(c2ccco2)CC(O)=C1C=Nc1cc(Cl)cc(Cl)c1 (configuration not stated)	3	29	-4	84*	-0.62	-13
O=C(Cc1nc2ccccc2[nH]1)c1ccc(Br)cc1	2	5	96*	-31	-1.8	38
CCCCc1c(C)c(C#N)c2nc3ccccc3n2c1NCCN(C)C	-5	-1	·	·	·	40
